Reference: ChEMBL document CHEMBL3585270, “Discovery of oxime-bearing naphthalene derivatives as a novel structural type of Nrf2 activators” (Bioorg Med Chem, 2015)
Activity calls are given as the source filed them. The calls are words filed in the database; no cut-off is given here.

Tests used:
[1] = molecular target: T1, Nuclear factor erythroid 2-related factor 2 (Homo sapiens) (UniProt Q16236); assay: Activation of Nrf2 in human NPC-TW01 or HONE1 cells expressing ARE-luciferase at 20 uM incubated for 16 hrs by luciferase reporter gene assay relative to untreated control; type: cell-based
T1 sequence (whole entry): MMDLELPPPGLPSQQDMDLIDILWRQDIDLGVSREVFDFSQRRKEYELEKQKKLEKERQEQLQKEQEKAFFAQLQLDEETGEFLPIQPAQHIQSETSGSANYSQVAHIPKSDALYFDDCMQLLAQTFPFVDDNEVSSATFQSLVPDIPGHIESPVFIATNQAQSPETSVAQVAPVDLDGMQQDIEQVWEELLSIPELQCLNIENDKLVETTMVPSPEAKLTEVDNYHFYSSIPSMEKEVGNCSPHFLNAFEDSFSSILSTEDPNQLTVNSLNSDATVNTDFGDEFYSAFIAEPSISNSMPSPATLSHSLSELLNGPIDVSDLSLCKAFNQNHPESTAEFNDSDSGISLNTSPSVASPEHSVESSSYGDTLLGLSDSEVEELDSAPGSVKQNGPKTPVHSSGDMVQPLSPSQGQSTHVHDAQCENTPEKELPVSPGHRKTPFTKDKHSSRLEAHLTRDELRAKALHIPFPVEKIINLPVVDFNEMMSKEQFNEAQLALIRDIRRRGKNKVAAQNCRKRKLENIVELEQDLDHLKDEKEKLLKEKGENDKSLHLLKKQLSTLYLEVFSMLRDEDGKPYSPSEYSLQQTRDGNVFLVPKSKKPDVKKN

Jurkat = assay: Cytotoxicity against human Jurkat cells assessed as reduction in cell viability by MTT assay; type: cell-based
Procedure, shortened: (§1)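 Cells cultured in MEM or RPMI1640 with 10% FBS, 37 °C, 5% CO₂. After compound exposure, 5 µg/ml MTT in MEM for 2 h at 37 °C, then solubilized overnight at 37 °C (40% DMF, 20% SDS); absorbance at 570 nm. IC50 taken from linear portion of curve as concentration cutting absorbance 50% versus control.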

NCI-H226 = assay: Cytotoxicity against human NCI-H226 cells assessed as reduction in cell viability by MTT assay; type: cell-based; procedure, shortened: as §1
[2] = Cytotoxicity against human NPC-TW01 cells assessed as reduction in cell viability by MTT assay; type: cell-based; procedure, shortened: as §1
NPC-TW01 [3] = assay: Inhibition of H2O2-induced intracellular oxidative stress in human NPC-TW01 cells expressing pGL4-9ARE at 20 uM pre-treated for 6 hrs before H2O2 challenge for 16 hrs by DCFH-DA dye based flow cytometry; type: functional, cell-based
Procedure, shortened: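 TW01-pGL4-9ARE cells, 1 × 10⁵ per well, grown overnight, pre-treated 20 µM for 6 h, then 500 µM H2O2 for 16 h. Stained with 20 µM DCFH-DA 30 min at 37 °C, resuspended in PBS, analysed by flow cytometry; geometric mean fluorescence reported, p < 0.05 versus H2O2 alone.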

[4] = molecular target: T1, Nuclear factor erythroid 2-related factor 2 (Homo sapiens); assay: Induction of Nrf2 Ser40 phosphorylation in human NPC-TW01 cells expressing pGL4-9ARE incubated for 6 and 12 hrs by Western blot method; type: cell-based
Procedure, shortened: (§2)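 TW01-pGL4-9ARE cells treated and harvested at set times; lysed in NP-40 buffer with phosphatase/protease inhibitors, protein by BCA. 40 µg lysate on 10% SDS-PAGE, PVDF transfer, 5% BSA/TBS-Tween block; primary antibodies (p-Nrf2 Ser40, total Nrf2, actin) overnight at 4 °C, HRP secondary 1 h room temperature; imaged by chemiluminescence imager.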

NPC-TW01 [5] = assay: Effect on Nrf2 protein expression in human NPC-TW01 cells expressing pGL4-9ARE incubated for 6 and 12 hrs by Western blot method; type: functional, cell-based; procedure, shortened: as §2
[6] = molecular target: T1, Nuclear factor erythroid 2-related factor 2 (Homo sapiens); assay: Activation of Nrf2 in human NPC-TW01 or HONE1 cells expressing ARE-luciferase at 20 uM incubated for 16 hrs in presence of PKC signaling inhibitor staurosporine by luciferase reporter gene assay relative to untreated control; type: cell-based

fold change (FC) [1] | Activity [4] | Activity [6] | Structure (SMILES) | IC50 (Jurkat) [µM] | IC50 (NCI-H226) [µM] | IC50 [2] [µM] | inhibition (NPC-TW01 [3]) | Activity (NPC-TW01 [5])
1.07 | – | – | O/N=C(\COc1ccc2ccccc2c1)c1ccc(Cl)cc1 | 37.3 | 34.9 | 26 | – | –
1.25 | – | – | O/N=C(\COc1cccc2ccccc12)c1ccc2ccccc2c1 | > 50 | 38.9 | 36.1 | – | –
1.17 | – | – | C/C(COc1cccc2ccccc12)=N\O | > 50 | > 50 | > 50 | – | –
1.05 | – | – | O/N=C(\COc1ccc2ccccc2c1)c1ccc(C(F)(F)F)cc1 | 36.2 | 34.1 | 30.7 | – | –
0.93 | – | – | COc1ccc(OC)c(/C(COc2cccc3ccccc23)=N/O)c1 | > 50 | 41.5 | 32.3 | – | –
1.01 | – | – | O/N=C(\COc1cccc2ccccc12)c1ccc(C(F)(F)F)cc1 | > 50 | > 50 | 46.4 | – | –
1.19 | – | – | O/N=C(\COc1cccc2ccccc12)c1ccc(-c2ccccc2)cc1 | > 50 | > 50 | > 50 | – | –
3.49 | Active | inactive | O/N=C(\COc1ccc2ccccc2c1)c1ccccc1 | > 50 | > 50 | > 50 | Active | inactive
0.95 | – | – | O/N=C(\COc1ccc2ccccc2c1)c1ccc(Br)cc1 | 47.2 | 39.1 | 27.9 | – | –
1.36 | – | – | O/N=C(\COc1ccc2ccccc2c1)c1ccc2ccccc2c1 | 24.3 | 37.1 | > 50 | – | –
1.1 | – | – | COc1ccc(/C(COc2cccc3ccccc23)=N/O)cc1 | 31.8 | 36.7 | 32.3 | – | –
1.65 | Active | inactive | COc1ccc(/C(COc2ccc3ccccc3c2)=N/O)cc1 | 35.8 | > 50 | > 50 | Active | inactive
1 | – | – | O/N=C(\COc1cccc2ccccc12)c1ccc(Cl)cc1 | > 50 | > 50 | > 50 | – | –
1.42 | – | – | O/N=C(\COc1ccc2ccccc2c1)c1ccc(F)c(F)c1 | 44.6 | 42.8 | 36.1 | – | –
1.14 | – | – | O/N=C(\COc1cccc2ccccc12)c1ccccc1 | > 50 | 47.1 | > 50 | – | –
1.03 | – | – | O/N=C(\COc1cccc2ccccc12)c1ccc(Br)cc1 | > 50 | > 50 | > 50 | – | –
0.86 | – | – | O/N=C(\COc1cccc2ccccc12)c1ccc(F)c(F)c1 | 42.6 | > 50 | 36.8 | – | –
1.18 | – | – | O/N=C(\COc1ccc2ccccc2c1)c1ccc(-c2ccccc2)cc1 | > 50 | > 50 | > 50 | – | –
1.09 | – | – | O/N=C(\COc1cccc2ccccc12)c1ccc(F)cc1 | > 50 | > 50 | > 50 | – | –
2.61 | Active | inactive | O/N=C(\COc1ccc2ccccc2c1)c1ccc(F)cc1 | > 50 | > 50 | > 50 | Active | inactive
2.04 | Active | inactive | C/C(COc1ccc2ccccc2c1)=N\O | > 50 | > 50 | > 50 | Active | inactive
1.77 | – | – | CC(C)(C)c1cc(O)ccc1O | – | – | – | – | –
0.65 | – | – | COc1ccc(OC)c(/C(COc2ccc3ccccc3c2)=N/O)c1 | 10.1 | 8.6 | 16.7 | – | –
